Reference: ChEMBL document CHEMBL3351896, “Small Molecule that Reverses Dexamethasone Resistance in T-cell Acute Lymphoblastic Leukemia (T-ALL)” (ACS Med Chem Lett, 2014)
pEC50: −log10 of the molar value. The source made the active and inactive calls. No cut-off for these calls is given here.

How the values were obtained:
[1] = Growth inhibition of human CUTLL1 cells in presence of 1 uM dexamethasone after 48 hrs by alamar blue assay; type: functional, cell-based; conditions: CUTLL1, 48 h
Summary of the method: (§1)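 CUTLL1 cells given compound alone or with dexamethasone 1 μM. Growth inhibition measured by alamar blue after 48 h.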

[2] = Growth inhibition of human CUTLL1 cells in absence of 1 uM dexamethasone after 48 hrs by alamar blue assay; type: functional, cell-based; conditions: CUTLL1, 48 h; summary of the method: as §1
CUTLL1 [3] = assay: Growth inhibition of human CUTLL1 cells at 12.5 to 50 uM in presence of 1 uM dexamethasone and 1 uM […] and glucocorticoid receptor antagonist RU486 after 24 hrs by alamar blue assay
[4] = molecular target: T1, Gamma-secretase (Homo sapiens) (UniProt Q96BI3+Q9NZ42+Q8WW43+P49768+Q92542+P49810); assay: Inhibition of gamma secretase in human CUTLL1 cells assessed as effect on NOTCH cleavage level at 100 nM in presence of 1 uM dexamethasone after 24 hrs by Western blotting; type: cell-based
Summary of the method: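 Dexamethasone-resistant human T-ALL CUTLL1 cells were treated for 24 h with the gamma-secretase inhibitor at 100 nM together with dexamethasone at 1 μM. Intracellular NOTCH (ICN) protein was then measured by Western blot.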

[5] = molecular target: T1, Gamma-secretase (Homo sapiens); assay: Inhibition of gamma secretase in human CUTLL1 cells assessed as effect on NOTCH cleavage level at 100 nM after 24 hrs by Western blotting; type: cell-based
CUTLL1 [6] = assay: Induction of PARP1 cleavage in human CUTLL1 cells at 1 uM after 24 hrs by western blotting method; type: functional, cell-based
CUTLL1 [7] = assay: Growth inhibition of human CUTLL1 cells with low GR expression levels after 48 hrs by alamar blue assay; type: functional, cell-based
Summary of the method: (§2)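 Human CUTLL1 T-ALL cells engineered to express high (overexpressed) or low (knockdown) glucocorticoid receptor levels. Exposed to compound alone or with 1 μM dexamethasone. Alamar blue growth inhibition read after 48 h.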

CUTLL1 [8] = assay: Growth inhibition of human CUTLL1 cells with high GR expression levels after 48 hrs by alamar blue assay; type: functional, cell-based; summary of the method: as §2

SMILES	pEC50 [1]	pEC50 [2]	other results
Nc1ncc(-c2ccccc2)c(C2CC2)n1	< 4.00	< 4.00	–
Nc1ncc(-c2ccncc2)cn1	< 4.00	< 4.00	–
Nc1ncc(-c2ccncc2)c(-c2ccoc2)n1	< 4.00	< 4.00	–
C=Cc1cnccc1-c1cnc(N)nc1C1CC1	4.54	4.52	–
Cc1ncc(-c2ccncc2)c(C2CC2)n1	< 4.00	< 4.00	–
Nc1ncc(-c2ccnc(-c3ccoc3)c2)c(C2CC2)n1	4.80	< 4.00	growth inhibition (GI) (CUTLL1 [3]): inactive
C[C@H](NC(=O)Cc1cc(F)cc(F)c1)C(=O)N[C@H]1N=C(c2ccccc2)c2ccccc2N(C)C1=O	–	–	inhibition [4]: Active; inhibition [5]: Active
Nc1ncc(-c2ccncc2-c2ccoc2)c(C2CC2)n1	4.55	4.55	–
Nc1ncc(-c2ccc(F)cc2)c(C2CC2)n1	< 4.00	< 4.00	–
Nc1ncc(-c2ccncc2)c(-c2ccccc2)n1	< 4.00	< 4.00	–
Cc1nc(N)ncc1-c1ccncc1	< 4.00	< 4.00	–
Nc1ncc(-c2ccncc2)c(C2CCC2)n1	< 4.00	< 4.00	–
Nc1ncc(-c2ccnc(Cl)c2)c(C2CC2)n1	< 4.00	< 4.00	–
Nc1ncc(-c2cc(Cl)nc(Cl)c2)c(C2CC2)n1	5.12	5.00	–
COc1ccc(-c2cnc(N)nc2C2CC2)cc1	< 4.00	< 4.00	–
Nc1ncc(-c2ccncc2-c2ccccc2)c(C2CC2)n1	< 4.00	< 4.00	–
CC(C)c1nc(N)ncc1-c1ccncc1	< 4.00	< 4.00	–
C[C@@H]1C[C@H]2[C@@H]3CCC4=CC(=O)C=C[C@]4(C)[C@@]3(F)[C@@H](O)C[C@]2(C)[C@@]1(O)C(=O)CO	–	–	Activity (CUTLL1 [6]): inactive; growth inhibition (GI) (CUTLL1 [7]): inactive; growth inhibition (GI) (CUTLL1 [8]): Active
Nc1ncc(-c2ccnc3ccccc23)c(C2CC2)n1	< 4.00	< 4.00	–
Nc1ncc(-c2ccccn2)c(C2CC2)n1	< 4.00	< 4.00	–
Nc1ncc(-c2ccnc(F)c2)c(C2CC2)n1	< 4.00	< 4.00	–
Nc1ncc(-c2cccnc2)c(C2CC2)n1	< 4.00	< 4.00	–
